TAAR1 antagonist: human TAAR1 antagonism. actives 1.5% (n = 360,000). Q96RJ0. inhibition, % at 3 µM. CHO RD-HGA16 TAAR1, Fluo-8 calcium fluorescence, antagonist;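 active means inhibition above a per-plate cutoff, the mean inhibition of test compounds on that plate plus 3 SD, cut at about 49% in these data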;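 further: 0% = DMSO plus EC80 beta-PEA response and 100% = DMSO alone without agonist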
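System: RD-HGA16 CHO cells with stable hTAAR1 and Gα16 | Probe or stimulus: EC80 β-phenethylamine stimulus | Dosing: 3 µM, single point | Times: Dye loading 75 min at 37 °C, then 30 min room temperature | Measured by: Fluo-8 calcium-sensitive fluorescence | Read-out basis: % inhibition of agonist calcium response | Replicates: n of 1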
GPR7 antag: antagonists of human GPR7 (neuropeptides B/W receptor 1); inhibition, % at 4.4 µM; P48145; actives 1.1% (n = 290,000); GPR7-expressing cells, fluorescence antagonist assay; AID 1861; in the data active means inhibition above about 16%, passing the limit was not always enough;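 further: cells stimulated with the agonist NPW; 0% = agonist with vehicle and 100% = vehicle without agonist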
Target sequence (P48145 whole entry, looked up): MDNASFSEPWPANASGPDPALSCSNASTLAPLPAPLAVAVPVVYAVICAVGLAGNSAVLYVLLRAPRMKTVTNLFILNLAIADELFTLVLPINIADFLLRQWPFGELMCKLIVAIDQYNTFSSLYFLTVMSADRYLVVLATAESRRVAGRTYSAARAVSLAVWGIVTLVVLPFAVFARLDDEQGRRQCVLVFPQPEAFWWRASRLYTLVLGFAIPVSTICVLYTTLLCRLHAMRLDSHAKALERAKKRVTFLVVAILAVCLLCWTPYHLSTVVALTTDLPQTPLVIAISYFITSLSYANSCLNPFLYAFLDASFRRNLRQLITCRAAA
TAAR1 agonist: human TAAR1 agonism; activation, % at 3 µM; CHO RD-HGA16 TAAR1, Fluo-8 calcium fluorescence; vehicle wells 0%, saturating PEA agonist 100%; Q96RJ0; actives 0.99% (n = 360,000); AID 624467;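 active means activation above the mean activation of all test compounds in the run plus 3 SD, cut at about 38% in these data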
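Repeats: no replicates (n 1) | Material: CHO-derived RD-HGA16 cells with stable Gα16 and human TAAR1 | Technique: Kinetic Fluo-8 calcium fluorescence | Schedule: 17-24 h seeding, 75 min 37 °C dye, 30 min RT | Evaluation: % activation from peak over basal fluorescence ratio, DMSO-to-PEA scaled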
CHO parental Ca: counter-screen for OX1R antagonists: effect in parental CHO cells. inhibition, % at 5.6 µM. parental CHO-K1, ATP-induced calcium, Fluo-8 fluorescence. actives 0.63% (n = 330,000);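 active means inhibition above that plate's mean sample inhibition plus 3 SD, cut at about 26% in these data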;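 further: 0% = ATP-challenged DMSO wells and 100% = DMSO wells without ATP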
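Assay system – parental CHO cells · Reagent – ATP stimulus · Detection – intracellular calcium via Fluo-8 no-wash fluorescent dye · Evaluation – percent inhibition of ATP-evoked calcium rise, normalized to controls · Controls – ATP wells versus no-ATP DMSO wells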
OX1R antag-1: OX1R (human) antagonism; O43613; OX1R-expressing cells, FRET antagonist read-out; actives 1.8% (n = 330,000); inhibition, % at 6.6 µM; AID 485270; in the data active means inhibition mostly above about 38%, no sharp cut-off; inactive means mostly below about 40%;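 further: 0% = agonist challenge alone and 100% = reference antagonist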
Target sequence (O43613 whole entry, looked up): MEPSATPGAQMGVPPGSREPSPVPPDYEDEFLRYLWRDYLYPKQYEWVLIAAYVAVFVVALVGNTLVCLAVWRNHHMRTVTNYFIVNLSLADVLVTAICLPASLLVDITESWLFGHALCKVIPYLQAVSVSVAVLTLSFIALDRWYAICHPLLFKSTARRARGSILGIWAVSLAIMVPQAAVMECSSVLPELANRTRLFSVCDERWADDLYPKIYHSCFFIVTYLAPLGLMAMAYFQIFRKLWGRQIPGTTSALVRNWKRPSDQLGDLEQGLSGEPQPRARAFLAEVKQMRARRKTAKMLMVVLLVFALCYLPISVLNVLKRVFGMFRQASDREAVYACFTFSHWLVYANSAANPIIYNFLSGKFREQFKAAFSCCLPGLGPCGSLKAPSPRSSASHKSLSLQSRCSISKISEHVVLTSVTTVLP
OX1R antag-2: antagonists of human orexin 1 receptor; inhibition, % at 5 µM; O43613; CHO/OX1R cells, Fluo-8 calcium fluorescence, orexin A; actives 0.43% (n = 330,000); AID 434989;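 active means inhibition above its plate's threshold, mean inhibition of all tested compounds on the plate plus 3 SD, cut at about 37% in these data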;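 further: 0% = orexin A challenge wells and 100% = SB-334867-A antagonist wells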
Active calls of the source: *; x = not tested or not shown. Shown are actives, neighbours in structure and some others; about 4.6% of the full set was active somewhere.

SMILES | TAAR1 antagonist | GPR7 antag | TAAR1 agonist | CHO parental Ca | OX1R antag-1 | OX1R antag-2
CCCC1=NN2C(=N)/C(=C\c3cc(C)n(-c4cc(C)cc(C)c4)c3C)C(=O)N=C2S1 | 53.2* | -7.7 | 41.8* | -13.3 | 25.8 | -23.5
Cc1cccc(C(=O)NCC(=O)N(C)Cc2nc3ccccc3c(=O)[nH]2)c1 | 7.3 | x | 5.4 | -9.2 | 1.9 | 4.2
Cc1ccnc(SCC(=O)Nc2sc3c(c2C#N)CCCC3)n1 | 29.8 | 15.0 | 13.9 | 69.1* | 80.2* | 74.2*
N#Cc1c(NC(=O)COC(=O)c2ccc(O)cc2O)sc2c1CCC2 | -3.7 | x | 3.4 | 1.6 | -2.2 | 3.2
C=CC[C@@H](CC(=O)N(CCO)Cc1ccccc1)C(=O)N[C@H](COC(=O)[C@@H](CC=C)Cc1ccc(F)cc1)Cc1c[nH]c2ccccc12 | 58.7* | x | 14.0 | 11.8 | -1.2 | 44.3
Cc1ccc2nc(/C(C#N)=C\c3cc(C)n(-c4cccc([N+](=O)[O-])c4)c3C)[nH]c2c1 | 27.6 | -12.5 | 8.7 | 1.7 | 58.7* | -1.8
CN(C)c1ccc(/C=C(\C#N)C(=O)OCC(=O)N(C)C2CCS(=O)(=O)C2)cc1 (stereo unspecified) | 13.7 | x | 2.5 | -3.7 | 35.0* | 1.2
O=C(NCCN1CCC(n2c(=O)[nH]c3ccccc32)CC1)C(c1ccccc1)c1ccccc1 | -8.3 | x | 2.1 | x | x | x
O=C1C2C3C=CC(C4CC34)C2C(=O)N1/N=C/c1ccc(-c2ccc(Cl)cc2[N+](=O)[O-])o1 (stereo unspecified) | 52.3* | -8.5 | 12.4 | -3.9 | 23.7 | -9.4
CSc1ccc(S(=O)(=O)NCC(=O)OCCOc2ccccc2)cc1[N+](=O)[O-] | 29.1 | x | 8.0 | 21.0 | 53.8* | -13.0
COC(=O)c1cc(=O)nc(NN=Cc2ccccc2O)s1 | 8.3 | x | -0.1 | x | x | x
COC(=O)c1c(N)[nH]c(C(=O)c2ccccc2)c1-c1ccc(Cl)cc1 | -5.7 | x | 14.4 | x | x | x
COc1cc2c(cc1OC)-c1cc3ccc(OC)c(OC)c3c[n+]1CC2 | -18.7 | x | 3.7 | -3.2 | 61.7* | -12.6
Cc1[nH]nc2c1C(c1cccc(C(F)(F)F)c1)N(Cc1ccccc1)C2=O (stereo unspecified) | -32.6 | x | 2.5 | x | x | x
O=C(NCc1ccccc1)c1cc(C2CCCN(C(=O)CCCc3ccccc3)C2)on1 (stereo unspecified) | -0.4 | x | 2.2 | x | x | x
OCCNc1ncnc2c1ncn2[C@H]1CN(Cc2ccc(Cl)cc2)C[C@@H](CO)O1 | -3.8 | x | -0.1 | x | x | x
CC(=O)Nc1ccc(/C=C(\C#N)C(=O)NC2CCCCC2C)cc1 (stereo unspecified) | 6.4 | 20.1* | 5.7 | -5.1 | 22.0 | -25.0
CN(C)c1ccc(C=NN2C(=O)CSC2=S)c(Cl)c1 | -3.9 | x | 4.6 | x | x | x
CCOc1cc(/C=C2\SC(=S)N(Nc3ccccc3)C2=O)ccc1O | 60.0* | -0.3 | 51.4* | 32.6 | 18.1 | 19.0
Clc1ccc(CONc2ncnc3nonc23)c(Cl)c1 | 22.7 | -9.1 | 17.3 | 11.2 | 17.6 | -1.4
Cc1sc2nc3ccc(N4CCCCC4)nn3c(=O)c2c1C | -26.9 | -5.3 | 4.3 | -23.3 | 75.6* | -13.7
O=C1c2cccnc2-c2ncccc21 | 0.6 | -11.6 | 1.1 | -1.9 | 53.6* | -9.4
O=C(Nc1ccccc1N1CCN(C(=O)c2ccc(Cl)cc2)CC1)c1cccc([N+](=O)[O-])c1 | 51.3* | 5.3 | 7.2 | -13.5 | 19.9 | -8.6
COc1cccc(C(=O)Nc2ccc(NC(C)=O)cc2)c1 | 3.9 | -3.0 | 3.4 | -2.2 | 3.2 | 3.6
COc1ccc(S(=O)(=O)Cc2ccc(C(=O)N3CCN(c4cc(Cl)ccc4C)CC3)o2)cc1 | 48.8* | -10.7 | 1.2 | 2.4 | 6.4 | -18.6
SMILES | TAAR1 antagonist | GPR7 antag | TAAR1 agonist | CHO parental Ca | OX1R antag-1 | OX1R antag-2
CC(C)C[C@H]1CN(CCCC[C@H]2CNC(=O)C(=O)N2CCc2ccc(O)cc2)C(=O)C(=O)N1CCc1ccccc1 | 15.2 | x | -0.2 | x | x | x
Cc1ccc(CN2CCN(CC(=O)N=Nc3c(O)[nH]c4ccccc34)CC2)cc1 | 9.3 | -7.6 | -0.3 | -27.2 | 65.6* | -1.0
CCCCCCCCN1C(=O)[C@H](CC(=O)NCC23CC4CC(CC(C4)C2)C3)C[C@@]2(C(=O)OCC)CCC=C12 | -22.6 | x | 2.4 | x | x | x
CN1CCN(c2ccccc2NC(=O)c2cccc([N+](=O)[O-])c2)CC1 | 0.3 | -12.0 | -0.1 | -13.4 | 27.4 | -28.9
Cn1nnnc1SCC(=O)N1CCN(c2ccc(Cl)cc2)CC1 | -5.5 | 15.8* | 10.9 | -11.8 | 3.1 | -13.2
O=C(CC1Sc2ccccc2NC1=O)OC(C(=O)NCCc1ccccc1)c1cccnc1 (stereo unspecified) | 52.7* | -6.0 | 23.4 | -9.4 | 8.3 | -11.0
CCCCN(CCCC)CC(O)COc1ccccc1C(=O)Nc1ccccc1 (stereo unspecified) | -20.9 | 19.8* | -0.3 | -15.2 | 21.5 | -24.4
CCOC(=O)C1=C(CC)Nc2ccccc2N=C1NC(=O)CCNC(C)=O | -20.2 | -1.2 | 1.8 | -2.6 | 24.4 | 2.9
CCC(CC)N=C1NS(=O)(=O)c2cc([N+](=O)[O-])ccc21 | 7.3 | -5.5 | 3.5 | -12.0 | 54.8* | -6.7
CC(C)C[C@H]1COc2cc(NCc3ccc(Cl)c(Cl)c3)ccc2S(=O)(=O)N1 | 36.6 | x | 26.2 | x | x | x
O=C(NNc1c(Cl)cc(Cl)cc1Cl)c1cccc([N+](=O)[O-])c1 | 1.3 | -10.6 | 0.3 | 48.4* | 34.2 | 8.5
COc1c2ccoc2c(OC[C@@H](O)C(C)(C)O)c2oc(=O)ccc12 | -1.3 | -6.7 | 2.1 | -14.2 | 62.4* | 7.8
COc1cccc(NC(=O)CN(C)C(=O)c2cc(-c3ccco3)nc3ccccc23)c1 | 48.4 | x | 13.3 | -16.1 | 35.1 | -24.2
O=C(CN1C(=O)c2cccc([N+](=O)[O-])c2C1=O)N1CCN(S(=O)(=O)c2ccccc2)CC1 | -8.0 | x | 6.3 | -18.7 | 33.7* | 23.6
COc1ccc(C)cc1NC(=O)CCNS(=O)(=O)c1cccc2nonc12 | -1.0 | -11.9 | 2.0 | -11.0 | 70.7* | -21.3
Cc1ccc(-c2csc(NC(=O)Cn3cnc4c3c(=O)n(C)c(=O)n4C)n2)cc1C | 6.3 | -4.5 | 7.5 | -14.2 | 26.4 | -19.0
O=C(NNc1c2ccccc2nc2ccccc12)C(O)c1ccccc1 (stereo unspecified) | 2.0 | -14.9 | 1.9 | -21.4 | 70.9* | -9.8
CN(c1ccc(C(=O)NCCc2ccccc2)cc1)S(C)(=O)=O | -2.8 | -4.3 | 40.3* | -4.6 | 8.2 | -7.3
Nc1nc2c(ncn2[C@@H]2O[C@H](CNCc3ccc4ncccc4c3)[C@@H](O)[C@H]2O)c(=O)[nH]1 | 2.0 | x | 1.8 | x | x | x
O=C(NCCN1CCC(n2c(=O)[nH]c3ccccc32)CC1)c1ccc(C(F)(F)F)cc1C(F)(F)F | 13.2 | x | 3.3 | x | x | x
O=C(NCC1CCN(C(=O)C(=O)c2cc3ccccc3o2)CC1)c1ccc2c(c1)OCCCO2 | 15.1 | x | -0.3 | x | x | x
O=S1(=O)CCSC[C@@H](CN2CCOCC2)N1 | -5.3 | x | 2.3 | x | x | x
Cc1ccc(C(=O)CSc2cc(C)nc(SCC(=O)c3ccccc3)n2)cc1 | 54.4* | -5.4 | 12.5 | 44.4* | 29.4 | -10.6
